Source: article PMC6689761 (International Journal of Nanomedicine, 2019)
pEC50: −log10 of the molar value. Where two headings read alike, the source gives them in different places.

Tests used:
Aqueous solubility = format: physicochemical; details: water, 24 hrs, room temperature
Summary of the method: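 Excess drug mixed in water 24 hrs at room temperature, spun 20,000× g for 10 mins. Supernatant quantified by reversed-phase UPLC on C18 at 1.0 mL/min. Parent run in 95% 20 mM ammonium acetate/5% ACN, pH 3.9, detected at 272 nm. Prodrug run in 90% methanol/10% water, detected at 280 nm. Peak areas compared with 0.05–50 µg/mL standards in methanol.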

HIV-1ADA [1] = assay: EC50 by HIV-1 RT activity in MDMs; format: cell-based; details: HIV-1ADA MOI 0.1, HIV-1 RT activity
Summary of the method: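 Human MDMs pretreated 1 hr with 0.01–1000 nM test compound, then exposed to HIV-1ADA at MOI 0.1 for 4 hrs. RT activity measured in collected media. EC50 taken as 50% inhibitory concentration from nonlinear-regression concentration–response fits.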

[2] = test system: human monocyte-derived macrophages (MDMs); assay: MTT cytotoxicity assay in MDMs; format: cell-based; details: up to 100 µM, 4 days of exposure
Summary of the method: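 Monocytes plated at 80,000 cells/well and differentiated to macrophages. Exposed to 10–400 µM test compound or nanoformulation for 4 days. Washed, then MTT (5 mg/mL) added for 45 mins at 37°C. Formazan dissolved in DMSO and absorbance read at 490 nm. Values normalised to untreated cells; at least three biological replicates.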

[3] = test system: human monocyte-derived macrophages (MDMs); assay: Nanoparticle macrophage uptake and retention; format: cell-based; details: 100 µM
HIV-1ADA [4] = assay: Antiretroviral efficacy in drug-preloaded MDMs; format: cell-based
Summary of the method: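 Human monocytes from HIV- and hepatitis-seronegative donors, elutriated and differentiated to MDMs. Cells exposed to 100 µM test drug or nanoformulation for 8 hrs, PBS-washed, then challenged with HIV-1ADA (MOI 0.1) for 18 hrs at times from 0 hr to 15 days after loading. Cultured 10 more days, medium changed every other day. Day-10 medium RT activity and p24 immunocytochemistry on 4% paraformaldehyde-fixed cells; uninfected and infected controls.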

[5] = PK and biodistribution in rats after IM injection; format: in vivo, Sprague-Dawley rats; details: rat
[6] = format: in vivo, Sprague-Dawley rats; details: rat, IM
Summary of the method: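 Male Sprague-Dawley rats dosed IM (caudal thigh) at 45, 75 or 100 mg/kg FTC-equivalents. Cells from fresh blood, spleen and lymph nodes isolated, stored in 70% methanol and counted. Triphosphate separated from mono- and diphosphates on QMA cartridges, then dephosphorylated with type XA sweet potato acid phosphatase. Isotope-labelled lamivudine internal standard added after incubation (final 0.5 ng/mL). Mean±SEM, n=3–5.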

[7] = reported value, no reference given; cited from earlier work

Q: Which aqueous solubility (Aqueous solubility) does the source give for 2`-deoxy-5-fluoro-3`thiacytidine [FTC] here?
A: 134 mg/mL

Q: What about the pEC50 (HIV-1ADA [1]) of the same substance?
A: 7.10

Q: And the “MDM viability (MTT)” value [2]?
A: did not affect MDM viability

Q: What about the “highest intracellular FTC-TP concentration” value ([3]; after 8 hrs) of the same substance?
A: 10 pmol/10^6 cells

Q: And the intracellular drug levels ([3]; uptake over 24 hrs)?
A: minimal detectable intracellular drug levels

Q: And the “inhibition of viral RT activity” value (HIV-1ADA [4]; MDMs preloaded 100 µM 8 hrs, challenge at 24 hrs)?
A: 30%

Q: And the “HIV-1 p24 antigen staining” value (HIV-1ADA [4]; by 12 hrs following treatment)?
A: HIV-1 p24+ cells were observed

Q: And the “HIV-1 p24 antigen staining” value (HIV-1ADA [4]; by day 1)?
A: no effect

Q: What about the “HIV-1 RT activity in pre-exposed MDMs” value (HIV-1ADA [4]; challenge beyond day 1) of the same substance?
A: did not have effect

Q: And the FTC plasma level ([5]; 45 mg/kg FTC-equivalents, day 1)?
A: 25 ng/mL

Q: What about the “FTC level in liver” value ([5]; 45 mg/kg, day 7) of the same substance?
A: 2.6 ng/g

Q: And the “FTC level in lymph nodes” value ([5]; 45 mg/kg, day 7)?
A: 17 ng/g

Q: What about the “FTC level in spleen” value ([5]; 45 mg/kg, day 7) of the same substance?
A: 0 ng/g

Q: And the FTC plasma level ([5]; 45 mg/kg, day 7)?
A: 0 ng/mL

Q: What about the FTC plasma level ([5]; 75 mg/kg FTC-equivalents, day 1) of the same substance?
A: 34 ng/mL

Q: And the “FTC level in liver” value ([5]; 75 mg/kg, day 7)?
A: 14 ng/g

Q: What about the “FTC level in lymph nodes” value ([5]; 75 mg/kg, day 7) of the same substance?
A: 6 ng/g

Q: What about the “FTC level in spleen” value ([5]; 75 mg/kg, day 7) of the same substance?
A: 1.6 ng/g

Q: And the FTC plasma level ([5]; 75 mg/kg, day 7)?
A: 3 ng/mL

Q: What about the FTC plasma level ([5]; 100 mg/kg FTC-equivalents, day 1) of the same substance?
A: 52 ng/mL

Q: And the “FTC level in liver” value ([5]; 100 mg/kg, day 7)?
A: 0.6 ng/g

Q: What about the “FTC level in lymph nodes” value ([5]; 100 mg/kg, day 7) of the same substance?
A: 8 ng/g

Q: And the “FTC level in spleen” value ([5]; 100 mg/kg, day 7)?
A: 6 ng/g

Q: What about the FTC plasma level ([5]; 100 mg/kg, day 7) of the same substance?
A: 1.4 ng/mL

Q: What about the “FTC plasma levels compared to NMFTC treatment” value ([5]; 2 hrs) of the same substance?
A: several fold higher

Q: What about the “FTC-TP level in PBMCs” value ([6]; 45 mg/kg, day 1) of the same substance?
A: 100 fmol/10^6 cells

Q: And the “FTC-TP level in PBMCs” value ([6]; 45 mg/kg, day 7)?
A: 6 fmol/10^6 cells

Q: And the “FTC-TP level in PBMCs” value ([6]; 75 mg/kg, day 1)?
A: 133 fmol/10^6 cells

Q: What about the “FTC-TP level in PBMCs” value ([6]; 75 mg/kg, day 7) of the same substance?
A: 7 fmol/10^6 cells

Q: And the “FTC-TP level in PBMCs” value ([6]; 100 mg/kg, day 1)?
A: 163 fmol/10^6 cells

Q: What about the “FTC-TP level in PBMCs” value ([6]; 100 mg/kg, day 7) of the same substance?
A: 8 fmol/10^6 cells

Q: What about the “fold higher PBMC FTC-TP levels compared to NMFTC treatment” value ([6]; 2 hrs) of the same substance?
A: 2–3 fold

Q: What about the “FTC-TP levels in lymph node cells” value ([6]; day 1, across doses) of the same substance?
A: 4–7 fmol/10^6 cells

Q: And the “FTC-TP levels in spleen” value ([6]; day 1, across doses)?
A: 6–13 fmol/10^6 cells

Q: And the “FTC-TP levels in lymph node cells” value ([6]; day 7, regardless of dose)?
A: 1–2 fmol/10^6 cells

Q: And the “FTC-TP levels in spleen” value ([6]; day 7, regardless of dose)?
A: 2–3 fmol/10^6 cells

Q: And the IC90 [7]?
A: 0.014 µg/mL

Q: And the “reported 50% inhibitory concentration (IC50)” value [7]?
A: 0.008 µg/mL
